Test results taken from ChEMBL document CHEMBL1671785, “Synthesis, physical-chemical characterisation and biological evaluation of novel 2-amido-3-hydroxypyridin-4(1H)-ones: Iron chelators with the potential for treating Alzheimer's disease” (Bioorg Med Chem, 2011).
Activity calls are given as the source filed them. The rule behind the calls is not given here.

Legend:
[1] = Association constant pKa of the compound; assay type: physicochemical
Procedure, shortened: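 Ligand pKa by automated potentiometric titration with spectral scans in 0.1 M KCl at 25 ± 0.1 °C. pH was raised or lowered in 0.1-unit steps with KOH or HCl, and readings were taken once pH drifted by <0.001 over 3 s. A 1 min equilibration was used at each step before analysis of the titration data.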

[2] = Lipophilicity, log D of the compound at pH 7.4; assay type: physicochemical; settings: buffer
Procedure, shortened: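 After centrifugal separation, the loss of aqueous-phase absorbance gives the octanol/buffer concentration ratio.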

Glycine max [3] = assay: Inhibition of soybean lipoxygenase at 100 uM after 15 mins
[4] = Iron chelating activity of the compound; assay type: functional
Procedure, shortened: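 Affinity is given as pM, the negative log of free Fe(III), at total metal 10⁻⁶ M and total ligand 10⁻⁵ M, pH 7.4. Stability constants come from automated potentiometric/spectrophotometric titration in 0.1 M KCl at 25 °C with 5 min equilibration per 0.1 pH step. Data analysed by pHab.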

[5] = target: Tyrosine 3-monooxygenase (Rattus norvegicus) (UniProt P04177); assay: Inhibition of tyrosine hydroxylase in rat striata at 10 uM after 20 mins
Procedure, shortened: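 Rat striatal homogenate (1:9 in 0.32 M sucrose, about 3 mg tissue) in 0.5 M potassium phosphate, pH 6.0, with m-hydroxybenzylhydrazine, 1 mM 6,7-dimethyltetrahydropterine and chelator (1–100 µM). The reaction is started with L-tyrosine (0.4 mM final) for 20 min at 37 °C. L-DOPA is extracted on alumina and quantified by HPLC against α-methyldopa. Triplicate; non-enzymatic background measured using 3-iodotyrosine.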

[6] = Inhibition of soybean lipoxygenase after 15 mins; parameters: species or system Glycine max
Glycine max [7] = assay: Inhibition of soybean lipoxygenase at 10 uM after 15 mins
Procedure, shortened: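 Soybean lipoxygenase in 0.2 M borate buffer, pH 9, was pre-incubated 15 min with the compound (100 µM solution, 10 µM final in cuvette). The reaction was started with linoleic acid (1 mM). Linoleic hydroperoxide formation was followed at 234 nm for 10 min, and rates were computed using ε = 23600 M⁻¹ cm⁻¹.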

Cortical neurone = assay: Neuroprotective activity against FeNTA-induced loss of synaptic integrity in rat cortical neurones assessed as damage to cell bodies at 30 uM by phase contrast microscopy; assay type: functional

Sequence of Tyrosine 3-monooxygenase (Rattus norvegicus) (P04177 whole entry): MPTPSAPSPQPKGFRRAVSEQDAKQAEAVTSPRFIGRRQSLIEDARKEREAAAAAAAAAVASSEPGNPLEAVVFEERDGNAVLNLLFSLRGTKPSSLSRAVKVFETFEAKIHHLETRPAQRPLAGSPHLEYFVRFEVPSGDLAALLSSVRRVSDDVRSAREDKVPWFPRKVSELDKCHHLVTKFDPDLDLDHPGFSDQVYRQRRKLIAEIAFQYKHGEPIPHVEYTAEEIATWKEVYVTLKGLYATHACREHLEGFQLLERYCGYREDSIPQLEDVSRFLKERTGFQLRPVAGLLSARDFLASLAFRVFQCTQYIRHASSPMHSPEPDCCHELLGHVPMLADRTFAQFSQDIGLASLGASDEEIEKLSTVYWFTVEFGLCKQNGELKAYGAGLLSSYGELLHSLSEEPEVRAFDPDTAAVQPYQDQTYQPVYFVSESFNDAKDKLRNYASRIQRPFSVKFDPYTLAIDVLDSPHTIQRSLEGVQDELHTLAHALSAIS

Row | Compound | pKa [1] | logD [2] | inhibition (Glycine max [3]) [%] | Activity [4] | Activity [5] | EC50 [6] [µM] | inhibition (Glycine max [7]) [%] | Activity (Cortical neurone)
1 | CNC(=O)[C@H](Cc1ccccc1)NC(=O)c1nccc(O)c1O.Cl | 6.1 | -0.11 | 71 | 21.4 | Active | 25 | 27.6 | –
2 | Cl.O=C(CNC(=O)c1nccc(O)c1O)NCc1ccccc1 | 6.2 | 0.01 | 62 | 19.1 | – | 54 | 8.3 | –
3 | C[C@H](NC(=O)c1nccc(O)c1O)C(=O)NCc1ccccc1.Cl | 6 | 0.03 | 54 | 18.9 | inactive | 80 | 3.3 | Active
4 | CC(C)CNC(=O)CNC(=O)c1nccc(O)c1O.Cl | 6.2 | -0.33 | 70 | 20.6 | – | 44 | 9.3 | –
5 | CC(C)CNC(=O)[C@H](Cc1ccccc1)NC(=O)c1nccc(O)c1O.Cl | 6 | 0.39 | 81 | 20.4 | Active | 13 | 46.5 | –
6 | CC(C)CNC(=O)[C@H](C)NC(=O)c1nccc(O)c1O.Cl | 6 | -0.08 | 71 | 19.2 | – | 37 | 15.3 | –
7 | CNC(=O)[C@H](C)NC(=O)c1nccc(O)c1O.Cl | 6 | -1.1 | 61 | 19.1 | inactive | 66 | 2.7 | –
8 | CCc1c(O)c(=O)ccn1CC | – | – | 87.4 | – | – | 11 | 43 | –
9 | Cc1c(O)c(=O)ccn1C [DEFERIPRONE] | – | – | 58 | – | – | 64 | – | –
10 | CNC(=O)CNC(=O)c1nccc(O)c1O.Cl | 6.3 | -1.42 | 68 | 20.8 | – | 56 | 19.3 | –
11 | Cl.O=C(N[C@@H](Cc1ccccc1)C(=O)NCc1ccccc1)c1nccc(O)c1O | 6 | 0.9 | 60 | 21.5 | Active | 52 | 30.2 | –
